Measurements published in ChEMBL document CHEMBL5325511, “Discovery of N-(4-(Aminomethyl)phenyl)-5-methylpyrimidin-2-amine Derivatives as Potent and Selective JAK2 Inhibitors” (ACS Med Chem Lett, 2023).

Legend:
[1] = biological target: T1, Receptor-type tyrosine-protein kinase FLT3 (Homo sapiens, UniProt P36888); experiment: Inhibition of FLT3 (unknown origin) in presence of Mg/ATP mixture by [gamma p33]-ATP based radiometric assay
T1 sequence (P36888 whole entry): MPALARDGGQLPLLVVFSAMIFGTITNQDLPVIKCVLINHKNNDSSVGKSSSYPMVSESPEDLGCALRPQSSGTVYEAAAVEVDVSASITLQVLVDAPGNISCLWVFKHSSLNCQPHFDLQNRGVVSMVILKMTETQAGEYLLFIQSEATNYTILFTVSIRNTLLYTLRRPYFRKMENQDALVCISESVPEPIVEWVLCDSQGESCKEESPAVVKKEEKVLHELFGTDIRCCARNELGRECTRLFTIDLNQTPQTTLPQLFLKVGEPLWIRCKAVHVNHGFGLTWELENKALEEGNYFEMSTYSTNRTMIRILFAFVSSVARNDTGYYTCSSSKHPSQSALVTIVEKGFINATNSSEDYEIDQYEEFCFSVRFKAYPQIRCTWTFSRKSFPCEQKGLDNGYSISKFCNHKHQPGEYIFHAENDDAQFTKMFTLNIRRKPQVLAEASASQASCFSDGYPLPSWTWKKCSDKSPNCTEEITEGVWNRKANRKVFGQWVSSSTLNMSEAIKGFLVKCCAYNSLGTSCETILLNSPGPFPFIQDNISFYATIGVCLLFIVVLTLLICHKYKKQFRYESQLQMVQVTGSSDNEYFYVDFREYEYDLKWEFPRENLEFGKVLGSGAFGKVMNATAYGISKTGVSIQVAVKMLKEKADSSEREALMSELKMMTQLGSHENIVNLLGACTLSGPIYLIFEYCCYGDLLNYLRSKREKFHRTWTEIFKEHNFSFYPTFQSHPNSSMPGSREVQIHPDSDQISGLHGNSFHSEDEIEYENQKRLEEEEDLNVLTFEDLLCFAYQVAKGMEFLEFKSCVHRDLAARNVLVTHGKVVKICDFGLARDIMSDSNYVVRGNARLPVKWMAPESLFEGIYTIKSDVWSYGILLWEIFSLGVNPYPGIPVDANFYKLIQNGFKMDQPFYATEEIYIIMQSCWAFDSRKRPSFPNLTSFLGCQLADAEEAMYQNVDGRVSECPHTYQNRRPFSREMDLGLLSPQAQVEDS
Method in brief: (§1)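 IC50 values determined by Eurofins Discovery.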

[2] = Half life in Sprague-Dawley rat at 5 mg/kg, po measured upto 24 hrs by LC-MS/MS analysis; format: ADME, organism-based; conditions: Sprague-Dawley, in vivo
Method in brief: (§2)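 Sprague–Dawley rats, n = 5, dosed at 5 mg/kg as a solution in 2% ethanol and 1% Tween 80, pH 5.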

[3] = Selectivity ratio of IC50 for TYK2 (unknown origin) to IC50 for JAK2 (unknown origin)
[4] = Tmax in Sprague-Dawley rat at 5 mg/kg, po measured upto 24 hrs by LC-MS/MS analysis; format: ADME, organism-based; conditions: Sprague-Dawley, in vivo, read-out: Tmax
Method in brief: (§3)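 Sprague–Dawley rats, n = 5 per group, dosed at 5 mg/kg as a solution in 2% ethanol and 1% Tween 80, pH 5.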

[5] = Selectivity ratio of IC50 for FLT3 (unknown origin) to IC50 for JAK2 (unknown origin)
[6] = Clearance in Sprague-Dawley rat at 5 mg/kg, po measured upto 24 hrs by LC-MS/MS analysis; format: ADME, organism-based; conditions: in vivo; method in brief: as §2
[7] = biological target: Tyrosine-protein kinase JAK2 (Homo sapiens, UniProt O60674, V617F); experiment: Inhibition of JAK2 V617F mutant in human SET2 cells; format: cell-based
Method in brief: (§4)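 Cell proliferation assay. IC50 is the concentration that inhibits proliferation by 50%, taken from dose–response curves. Mean ± SEM of at least three independent experiments.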

[8] = biological target: T1, Receptor-type tyrosine-protein kinase FLT3; experiment: Inhibition of FLT3 in human MOLM-13 cells; format: cell-based; method in brief: as §4
[9] = biological target: Tyrosine-protein kinase JAK2 (Mus musculus, UniProt Q62120, V617F); experiment: Inhibition of JAK2 V617F mutant in mouse BaF3 cells; format: cell-based; method in brief: as §4
[10] = biological target: T2, Tyrosine-protein kinase JAK3 (Homo sapiens, UniProt P52333); experiment: Inhibition of JAK3 (unknown origin) in presence of Mg/ATP mixture by [gamma p33]-ATP based radiometric assay
T2 sequence (P52333 whole entry): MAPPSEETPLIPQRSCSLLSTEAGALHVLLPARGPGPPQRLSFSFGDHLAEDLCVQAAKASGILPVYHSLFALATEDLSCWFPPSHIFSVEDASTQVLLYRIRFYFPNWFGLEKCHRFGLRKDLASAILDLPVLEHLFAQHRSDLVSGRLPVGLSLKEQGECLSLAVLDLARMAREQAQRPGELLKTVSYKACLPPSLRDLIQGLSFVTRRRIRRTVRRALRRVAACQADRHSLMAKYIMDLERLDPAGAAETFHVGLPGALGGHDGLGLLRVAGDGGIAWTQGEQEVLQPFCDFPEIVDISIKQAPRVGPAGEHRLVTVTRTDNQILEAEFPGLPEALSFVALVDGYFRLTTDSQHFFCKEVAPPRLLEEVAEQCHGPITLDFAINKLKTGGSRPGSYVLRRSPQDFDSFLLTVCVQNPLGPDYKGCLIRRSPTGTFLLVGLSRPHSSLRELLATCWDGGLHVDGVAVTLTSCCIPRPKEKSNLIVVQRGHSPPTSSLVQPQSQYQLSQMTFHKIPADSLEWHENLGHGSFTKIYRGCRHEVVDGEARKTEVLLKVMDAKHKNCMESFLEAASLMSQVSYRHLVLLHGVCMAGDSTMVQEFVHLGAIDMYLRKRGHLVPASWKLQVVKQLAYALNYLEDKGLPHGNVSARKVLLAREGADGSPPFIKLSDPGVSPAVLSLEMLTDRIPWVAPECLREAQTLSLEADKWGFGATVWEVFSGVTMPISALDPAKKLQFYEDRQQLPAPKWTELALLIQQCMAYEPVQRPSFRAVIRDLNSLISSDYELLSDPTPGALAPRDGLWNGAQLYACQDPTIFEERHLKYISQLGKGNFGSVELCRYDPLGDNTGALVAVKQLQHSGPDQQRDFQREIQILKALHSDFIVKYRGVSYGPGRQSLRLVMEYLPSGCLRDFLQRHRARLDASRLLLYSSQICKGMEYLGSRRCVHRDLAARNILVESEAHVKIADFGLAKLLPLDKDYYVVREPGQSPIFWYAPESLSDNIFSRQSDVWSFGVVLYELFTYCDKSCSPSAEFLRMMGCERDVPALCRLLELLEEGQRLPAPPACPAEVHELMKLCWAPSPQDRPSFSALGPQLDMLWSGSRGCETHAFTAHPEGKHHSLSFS

[11] = biological target: T3, Tyrosine-protein kinase JAK2 (Homo sapiens, UniProt O60674); experiment: Inhibition of human JAK2 JH1 expressed in baculovirus infected Sf9 cells assessed as residual activity at 100 nM relative to control
[12] = Oral bioavailability in Sprague-Dawley rat at 5 mg/kg measured upto 24 hrs by LC-MS/MS analysis; format: ADME, organism-based; conditions: in vivo; method in brief: as §3
[13] = Cmax in Sprague-Dawley rat at 5 mg/kg, po measured upto 24 hrs by LC-MS/MS analysis; format: ADME, organism-based; set-up: dose 5 mg/kg, time < 24 hrs, route po; conditions: Sprague-Dawley, in vivo, read-out: Cmax; method in brief: as §2
[14] = biological target: Tyrosine-protein kinase JAK1 (Homo sapiens, UniProt P23458); experiment: Inhibition of JAK1 (unknown origin) in presence of Mg/ATP mixture by [gamma p33]-ATP based radiometric assay; method in brief: as §1
[15] = Selectivity ratio of IC50 for JAK3 (unknown origin) to IC50 for JAK2 (unknown origin)
[16] = biological target: T3, Tyrosine-protein kinase JAK2; experiment: Inhibition of JAK2 (unknown origin) in presence of Mg/ATP mixture by [gamma p33]-ATP based radiometric assay; method in brief: as §1
[17] = AUC(0 to t) in Sprague-Dawley rat at 5 mg/kg, po measured upto 24 hrs by LC-MS/MS analysis; format: ADME, organism-based; set-up: time < 24 hrs, dose 5 mg/kg, route po; conditions: in vivo; method in brief: as §2
[18] = Metabolic stability in human liver microsomes assessed as half life; format: ADME, Microsome
[19] = biological target: Non-receptor tyrosine-protein kinase TYK2 (Homo sapiens, UniProt P29597); experiment: Inhibition of TYK2 (unknown origin) in presence of Mg/ATP mixture by [gamma p33]-ATP based radiometric assay
Sequence of Non-receptor tyrosine-protein kinase TYK2 (P29597 whole entry): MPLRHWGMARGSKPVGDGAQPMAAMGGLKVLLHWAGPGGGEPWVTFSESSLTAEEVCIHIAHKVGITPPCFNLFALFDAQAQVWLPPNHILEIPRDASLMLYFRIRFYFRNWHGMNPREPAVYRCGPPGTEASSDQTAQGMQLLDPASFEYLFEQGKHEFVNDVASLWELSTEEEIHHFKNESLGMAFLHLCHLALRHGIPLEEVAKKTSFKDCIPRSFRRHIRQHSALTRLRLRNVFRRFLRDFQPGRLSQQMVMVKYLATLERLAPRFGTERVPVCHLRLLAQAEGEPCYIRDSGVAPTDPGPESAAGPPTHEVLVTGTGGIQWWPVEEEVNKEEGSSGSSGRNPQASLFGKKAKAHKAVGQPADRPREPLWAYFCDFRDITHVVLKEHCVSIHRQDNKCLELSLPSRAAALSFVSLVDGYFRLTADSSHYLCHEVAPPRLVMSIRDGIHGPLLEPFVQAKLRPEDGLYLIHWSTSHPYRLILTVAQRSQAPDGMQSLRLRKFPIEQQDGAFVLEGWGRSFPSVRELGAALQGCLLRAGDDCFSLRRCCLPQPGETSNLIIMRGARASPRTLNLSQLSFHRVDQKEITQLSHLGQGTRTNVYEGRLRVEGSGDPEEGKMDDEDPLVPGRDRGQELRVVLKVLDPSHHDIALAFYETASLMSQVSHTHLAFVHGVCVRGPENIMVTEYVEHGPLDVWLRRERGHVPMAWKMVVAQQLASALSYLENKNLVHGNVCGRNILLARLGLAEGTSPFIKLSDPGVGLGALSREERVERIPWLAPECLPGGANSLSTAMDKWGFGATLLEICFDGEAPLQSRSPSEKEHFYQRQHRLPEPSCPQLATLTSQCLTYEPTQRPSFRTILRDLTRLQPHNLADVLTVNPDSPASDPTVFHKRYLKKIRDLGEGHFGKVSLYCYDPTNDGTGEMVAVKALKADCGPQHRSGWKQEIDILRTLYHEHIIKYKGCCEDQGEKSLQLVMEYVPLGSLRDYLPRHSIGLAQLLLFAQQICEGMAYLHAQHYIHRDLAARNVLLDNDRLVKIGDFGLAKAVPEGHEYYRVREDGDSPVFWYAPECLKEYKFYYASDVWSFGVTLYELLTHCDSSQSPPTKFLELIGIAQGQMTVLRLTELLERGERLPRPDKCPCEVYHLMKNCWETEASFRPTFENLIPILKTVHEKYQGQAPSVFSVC

T3 sequence (O60674 whole entry): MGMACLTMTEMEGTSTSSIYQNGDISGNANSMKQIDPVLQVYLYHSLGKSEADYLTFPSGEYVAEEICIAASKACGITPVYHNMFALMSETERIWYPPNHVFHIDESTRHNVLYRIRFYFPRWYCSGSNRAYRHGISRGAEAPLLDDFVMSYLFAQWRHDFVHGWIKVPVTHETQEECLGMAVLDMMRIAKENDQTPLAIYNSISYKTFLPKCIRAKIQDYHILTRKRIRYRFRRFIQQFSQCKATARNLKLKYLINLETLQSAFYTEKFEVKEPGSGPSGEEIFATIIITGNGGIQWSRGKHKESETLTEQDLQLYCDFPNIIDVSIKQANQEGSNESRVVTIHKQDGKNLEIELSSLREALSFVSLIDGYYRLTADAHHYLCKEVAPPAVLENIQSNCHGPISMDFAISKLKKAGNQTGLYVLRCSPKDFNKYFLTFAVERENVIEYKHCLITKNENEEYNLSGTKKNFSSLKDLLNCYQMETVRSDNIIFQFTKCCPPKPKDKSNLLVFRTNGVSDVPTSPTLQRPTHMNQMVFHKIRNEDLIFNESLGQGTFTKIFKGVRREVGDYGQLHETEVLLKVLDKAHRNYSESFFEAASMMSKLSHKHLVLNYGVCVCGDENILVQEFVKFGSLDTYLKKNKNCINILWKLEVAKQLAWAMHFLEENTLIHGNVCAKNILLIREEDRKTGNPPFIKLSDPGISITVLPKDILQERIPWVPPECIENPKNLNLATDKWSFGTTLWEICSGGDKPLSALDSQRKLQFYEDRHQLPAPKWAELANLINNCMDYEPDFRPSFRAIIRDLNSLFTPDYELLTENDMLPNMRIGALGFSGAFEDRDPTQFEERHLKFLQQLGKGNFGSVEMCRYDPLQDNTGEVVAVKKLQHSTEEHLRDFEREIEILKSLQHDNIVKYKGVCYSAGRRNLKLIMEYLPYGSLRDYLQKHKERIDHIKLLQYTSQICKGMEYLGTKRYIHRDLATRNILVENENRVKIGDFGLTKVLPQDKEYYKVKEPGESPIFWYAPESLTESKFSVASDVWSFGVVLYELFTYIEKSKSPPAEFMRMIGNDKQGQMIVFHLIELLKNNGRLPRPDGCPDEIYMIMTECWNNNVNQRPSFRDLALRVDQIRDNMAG
Sequence of Tyrosine-protein kinase JAK1 (P23458 whole entry): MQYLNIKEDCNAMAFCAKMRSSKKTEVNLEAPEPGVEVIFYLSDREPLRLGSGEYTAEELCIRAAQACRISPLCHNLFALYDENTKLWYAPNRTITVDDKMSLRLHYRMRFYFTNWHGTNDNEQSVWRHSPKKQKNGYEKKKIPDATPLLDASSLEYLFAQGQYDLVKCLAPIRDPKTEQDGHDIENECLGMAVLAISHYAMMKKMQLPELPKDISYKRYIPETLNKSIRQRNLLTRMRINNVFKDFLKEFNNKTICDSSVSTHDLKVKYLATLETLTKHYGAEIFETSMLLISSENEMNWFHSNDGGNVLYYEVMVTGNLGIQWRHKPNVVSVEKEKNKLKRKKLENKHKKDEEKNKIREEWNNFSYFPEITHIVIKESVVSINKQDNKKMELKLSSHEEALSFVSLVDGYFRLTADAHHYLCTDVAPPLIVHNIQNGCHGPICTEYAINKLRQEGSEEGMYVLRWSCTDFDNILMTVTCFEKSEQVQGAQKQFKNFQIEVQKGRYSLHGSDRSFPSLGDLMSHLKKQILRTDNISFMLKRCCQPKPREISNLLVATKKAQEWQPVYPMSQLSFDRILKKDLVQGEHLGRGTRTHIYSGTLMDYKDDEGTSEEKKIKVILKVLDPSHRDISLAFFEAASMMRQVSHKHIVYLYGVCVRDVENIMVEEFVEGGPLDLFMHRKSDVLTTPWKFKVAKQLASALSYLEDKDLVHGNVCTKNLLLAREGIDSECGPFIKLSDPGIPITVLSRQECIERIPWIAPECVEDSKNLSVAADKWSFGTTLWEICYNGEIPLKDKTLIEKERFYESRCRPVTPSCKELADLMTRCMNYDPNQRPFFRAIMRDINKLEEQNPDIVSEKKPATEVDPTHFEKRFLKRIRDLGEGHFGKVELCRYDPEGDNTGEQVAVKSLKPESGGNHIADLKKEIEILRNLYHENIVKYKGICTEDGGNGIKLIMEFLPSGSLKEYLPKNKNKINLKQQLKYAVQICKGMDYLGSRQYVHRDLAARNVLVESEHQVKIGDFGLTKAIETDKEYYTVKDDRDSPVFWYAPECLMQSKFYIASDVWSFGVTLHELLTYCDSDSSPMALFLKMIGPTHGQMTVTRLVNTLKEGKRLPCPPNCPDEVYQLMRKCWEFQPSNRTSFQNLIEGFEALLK
Sequence of Tyrosine-protein kinase JAK2 (Homo sapiens, UniProt O60674, V617F) (O60674 whole entry V617F): as the sequence (O60674 whole entry) above, with V617F counted along it
Sequence of Tyrosine-protein kinase JAK2 (Mus musculus, UniProt Q62120, V617F) (Q62120 as listed by the source V617F): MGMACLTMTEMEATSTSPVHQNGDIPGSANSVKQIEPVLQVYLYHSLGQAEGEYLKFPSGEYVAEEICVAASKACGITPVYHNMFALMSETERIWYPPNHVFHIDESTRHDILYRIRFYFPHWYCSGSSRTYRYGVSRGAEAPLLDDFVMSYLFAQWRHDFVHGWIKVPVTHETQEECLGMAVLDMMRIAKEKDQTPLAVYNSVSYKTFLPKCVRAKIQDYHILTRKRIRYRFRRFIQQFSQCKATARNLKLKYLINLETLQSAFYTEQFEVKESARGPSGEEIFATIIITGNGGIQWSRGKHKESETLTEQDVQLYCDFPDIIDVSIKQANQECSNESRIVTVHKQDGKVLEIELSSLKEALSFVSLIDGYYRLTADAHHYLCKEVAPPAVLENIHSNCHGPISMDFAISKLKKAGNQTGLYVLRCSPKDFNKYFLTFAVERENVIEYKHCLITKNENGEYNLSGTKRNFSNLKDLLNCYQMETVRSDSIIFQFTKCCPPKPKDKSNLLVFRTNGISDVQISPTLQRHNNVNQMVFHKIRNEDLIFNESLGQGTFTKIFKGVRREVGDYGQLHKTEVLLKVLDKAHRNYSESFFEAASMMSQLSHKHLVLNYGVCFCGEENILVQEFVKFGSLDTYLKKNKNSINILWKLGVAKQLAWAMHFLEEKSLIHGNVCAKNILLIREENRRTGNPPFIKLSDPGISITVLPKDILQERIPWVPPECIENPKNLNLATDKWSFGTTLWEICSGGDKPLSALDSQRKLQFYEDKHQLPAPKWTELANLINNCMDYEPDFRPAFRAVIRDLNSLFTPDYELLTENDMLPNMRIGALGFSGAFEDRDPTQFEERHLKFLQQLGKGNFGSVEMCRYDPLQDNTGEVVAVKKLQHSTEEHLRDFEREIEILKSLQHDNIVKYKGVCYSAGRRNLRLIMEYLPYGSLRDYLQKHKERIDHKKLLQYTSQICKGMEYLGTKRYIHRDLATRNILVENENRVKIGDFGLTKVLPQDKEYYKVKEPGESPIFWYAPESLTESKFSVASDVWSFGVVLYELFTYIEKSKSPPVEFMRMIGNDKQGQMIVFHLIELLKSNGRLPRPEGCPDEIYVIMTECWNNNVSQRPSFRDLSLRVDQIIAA

With `CCS(=O)(=O)NCc1ccc(Nc2ncc(C)c(-c3cnn(C(C)C)c3)n2)cc1` the IC50 [1] was 412 nM, the half-life [2] was 6.3 h and the Ratio IC50 [3] was 32. For the same molecule, the Tmax [4] was 1 h, the Ratio IC50 [5] was 68.7 and the CL [6] was 340 mL/min/kg. The IC50 [7] was 212 nM, the IC50 [8] was 1510 nM and the IC50 [9] was 69.2 nM. It also gave an IC50 [10] of 287 nM, an Activity [11] of 0% and a bioavailability [12] of 35.7%. For the same molecule, the Cmax [13] was 77.8 ng/mL, the IC50 [14] was 142 nM and the Ratio IC50 [15] was 47.8. The IC50 [16] was 6 nM, the AUCt [17] was 1556.8 ng·h/mL and the half-life [18] was over 2 h. It also gave an IC50 [19] of 192 nM.
